Rows were chosen to be rich in hits. Some 9.5% of all compounds tested hit in one or more screens of this group.
HEK293 NFkB inh – inhibitors of PMA/ionomycin-induced NF-kB reporter, primary screen, antigen receptor NF-kB inhibitor project, cell-based, HEK-293 luciferase reporter, luminescence; 62,000 tested, 0.21% active; inhibition, % at 3 µM; HEK-293 NF-kB luciferase reporter;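 active = inhibition above the mean of all tested compounds plus 3 SD, cut at about 40% in these data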;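 note: 0% = stimulated DMSO wells and 100% = 10 µM reference inhibitor 5653914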
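System – HEK-293 cells with stable firefly luciferase reporter driven by four HIV NF-kB elements · Doses – one dose, 3 µM · Schedule – 1 h compound pre-incubation, 16 h PMA/ionomycin at 37 °C · Technique – luminescence from luciferase substrate reagent · Measure – percent inhibition normalized per plate to DMSO and reference-inhibitor controls · Replicates – tested once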
Htt clearance – clearance of mutant huntingtin inclusions, primary screen, imaging, HeLa Exon1htt(103Q)mCFP, confocal imaging; 47,000 tested, 0.42% active; inhibition, % at 1.5 µM; aggregate imaging; zero = plate's median compound well; AID 853, 2007;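 active = inhibition of aggregate fluorescence above about 70%, also judged a hit by eye on the cell image, limit read from the data, passing the limit was not always enough; inconclusive = no rule stated for this call; inactive = not judged a hit on image review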;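 note: cells exposed to compound for three days before fixation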
M1 ag – M1 muscarinic receptor agonists, primary screen, CHO-M1 cells, Fluo-4 calcium, agonist mode. Muscarinic acetylcholine receptor M1. Fluo-4 calcium fluorescence; active compounds read high. B-score at 10 µM. 64,000 tested, 3% active;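 active = fluorescence rise, raw or as B-score row- and column-corrected plate score, outside the 99.7% band of its plate's samples, either direction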
M1 antagonist – antagonists of rat M1 muscarinic receptor; Muscarinic acetylcholine receptor M1 (Rattus norvegicus), P08482; CHO-M1 cells, Fluo-4 calcium, ACh EC80 antagonist mode; active compounds read low; B-score at 10 µM; 64,000 tested, 3.4% active;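 active = calcium fluorescence response, raw or row-and-column corrected B-score, differing from the plate sample mean either way at a set confidence level, mostly lower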
Jurkat tox 60K – cytotoxicity toward Jurkat T cells, primary screen, cytotoxicity control, cell-based, Jurkat E6.1, 60K MLSMR library | Jurkat E6.1 viability, ATP luminescence, 48 h | inhibition, % at 4 µM | 56,000 tested, 1.2% active;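 active = inhibition above the mean inhibition of all tested compounds plus 3 SD, cut at about 28% in these data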
D1 mod – D1 CRE-luciferase signal change, two-sided – cell-based, HEK293 D1, dopamine EC30, D1 allosteric modulator project, primary screen; D(1A) dopamine receptor (Homo sapiens), P21728; dopamine EC30 potentiation; actives deviate in either direction; B-score at 10 µM; 58,000 tested, 5.9% active;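 active = luminescence count or its row- and column-corrected plate score outside the 99.7% band of the plate's sample wells, on either side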
Target sequence (P21728 whole entry, looked up): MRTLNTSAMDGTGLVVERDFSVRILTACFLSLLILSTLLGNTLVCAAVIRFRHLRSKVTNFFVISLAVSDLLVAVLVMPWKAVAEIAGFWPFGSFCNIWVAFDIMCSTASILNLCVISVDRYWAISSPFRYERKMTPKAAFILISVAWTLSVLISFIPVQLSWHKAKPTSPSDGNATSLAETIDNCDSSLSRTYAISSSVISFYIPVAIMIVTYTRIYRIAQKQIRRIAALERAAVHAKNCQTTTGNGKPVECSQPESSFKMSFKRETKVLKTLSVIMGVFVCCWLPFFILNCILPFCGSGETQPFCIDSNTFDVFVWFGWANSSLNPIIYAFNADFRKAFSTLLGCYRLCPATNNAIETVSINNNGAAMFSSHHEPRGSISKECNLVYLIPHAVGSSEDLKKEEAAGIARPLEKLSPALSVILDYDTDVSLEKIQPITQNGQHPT
M1 antag confirm – rat M1 muscarinic receptor antagonists, confirmation, CHO cells, Fluo-4 calcium, duplicate; shares compounds with M1 antagonist; ACh EC80 antagonism; active compounds read low; calcium response (max-min fluorescence) at 10 µM; 1,700 tested, 43% active; AID 677, 2007;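 active = calcium response below the same-plate mean of wells given acetylcholine alone at its 80%-effect dose, minus 3 SD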;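 note: raw fluorescence intensity difference in arbitrary instrument units and not normalized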
mGluR4 antag – human mGluR4 response to M1 antagonist hits, M1 allosteric modulator project, cell-based, antagonist mode, secondary assay 1; 1,700 tested, 0.9% active; fluorescence response (max-min) at 10 µM; CHO-mGluR4 calcium flux, Fluo-4 fluorescence, glutamate EC80; active compounds read low; shares compounds with M1 antagonist; AID 678, 2007;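 active = fluorescence response below the plate's average for near-maximal glutamate wells, less 3 SD of those wells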;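 note: raw unnormalized fluorescence span taken in the window right after glutamate addition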
The depositor's hits bear a star; ? = inconclusive; / = not tested or not shown.

SMILES	HEK293 NFkB inh	Htt clearance	M1 ag	M1 antagonist	Jurkat tox 60K	D1 mod	M1 antag confirm	mGluR4 antag
O=S(=O)(NCCc1ccncc1)c1cc(Br)ccc1F	4	23	0.61	0.049	6	-0.63	/	/
C=CCOC(=O)C1=C(C)OC(N)=C(C#N)C1c1ccc2c(c1)OCO2 (stereo unspecified)	5	24	-0.071	0.44	-2	0.16	/	/
COc1nc(NC(C)=O)nc(C)c1Br	10	/	0.014	-10*	/	0.78	598	257
Cc1ccc(OCCSc2nnc(NC(=O)c3ccco3)s2)cc1	6	/	-0.14	-3.6*	-1	0.4	671	251
Cc1c(NC2=C(Cl)C(=O)N(c3ccccc3)C2=O)c(=O)n(-c2ccccc2)n1C	21	/	-0.36	-6.3*	8	-0.45	151*	195
O=C(NCCN1CCCCCC1)C1CCC(CNS(=O)(=O)c2cccc3cccnc23)CC1 (stereo unspecified)	13	/	-0.18	-2*	-11	0.67	521	244
CCC(=O)Nc1cc(C(F)(F)F)ccc1N1CCOCC1	8	-34	0.5	2	-12	0.64	/	/
O=C(N1CCN(CCO)CC1)N1c2ccccc2C=Cc2ccccc21	3	-54	0.0064	-3.2*	-3	-0.56	437*	237
NS(=O)(=O)c1cc2c(cc1Cl)NC(C1C[C@H]3C=C[C@@H]1C3)NS2(=O)=O (stereo partly specified)	/	/	0.093	-0.056	/	0.17	/	/
COc1ccccc1N1CCN(CCCC(=O)c2ccc(F)cc2)CC1	16	-6	-1.1	-2*	14	-1.5	266*	207
O=C(NCCN1CCOCC1)c1ccc2c(c1)N(Cc1ccc(F)cc1)C(=O)CS2	6	/	0.47	-9.1*	-4	-0.38	398*	214
COc1ccc(OC)c2[nH]c(=O)c(CCNC(=O)C3CCCCC3)cc12	14	/	0.46	0.79	4	-0.73	/	/
Cc1ccccc1-c1nn2c(-c3ccccc3)nnc2s1	/	/	0.15	-2.7*	/	/	650	261
CCc1cc2c(NCCN3CCCCC3)ncnc2s1	14	/	0.5	-4.3*	/	/	534*	196
C=CCn1c(SCC2=C(C(=O)OCC)C(C)NC(=O)N2)nnc1C1CCCCC1 (stereo unspecified)	19	20	0.49	-1.1	-5	-0.96	/	/
Cn1c(N2CCOCC2)nc(-c2ccccc2)c1-c1ccccc1	6	3	0.32	0.23	0	/	/	/
COC(=O)Nc1nc2c(s1)CCCC2	13	/	0.15	-3.1*	4	0.29	581	241
CCCCN(CC)CCNC(=O)c1cc2c(=O)n(C)c3ccccc3c2n1C	10	/	-0.048	-4.3*	2	0.012	412*	229
O=C(O)CCS(=O)(=O)c1nc(-c2cccs2)cc(C(F)(F)F)n1	/	19	/	/	/	/	/	/
O=C(c1ccccc1OCc1ccccc1Br)N1CCN(c2ncccn2)CC1	5	32	0.77	0.68	-6	-0.023	/	/
O=C(CN1CCN(CCOCCO)CC1)N1c2ccccc2Sc2ccc(Cl)cc21	11	-18	-0.34	-17*	6	0.56	24*	236
Cc1cc(=O)n2nc(N3CCC(C(=O)N4CCN(Cc5ccccc5)CC4)CC3)sc2n1	17	21	-0.059	-6*	4	1.8	660	262
CCSc1sccc1C1C(C#N)=C(N)N(c2cccnc2)C2=C1C(=O)CC(C)(C)C2 (stereo unspecified)	15	/	0.0052	-5.1*	-3	2.4	622	199
COc1ccccc1Cn1c2nc3ccccc3nc2c2c(=O)n(CC(C)C)cnc21	/	/	-0.01	0.78	/	/	/	/
COc1ccc(OCCn2cc(/C(N)=N/O)c3ccccc32)cc1	/	6	/	/	/	/	/	/
SMILES	HEK293 NFkB inh	Htt clearance	M1 ag	M1 antagonist	Jurkat tox 60K	D1 mod	M1 antag confirm	mGluR4 antag
CC1CCCCN1CCn1cnc2c([nH]c3ccccc32)c1=O (stereo unspecified)	1	/	-0.87	-6.9*	1	0.011	355*	247
COc1ccc2c(C)cc(N3CCN(c4ccc(F)cc4)CC3)nc2c1	/	41	/	/	/	/	/	/
Cc1ccc(Cn2c(SCCN3CCOCC3)nc3c2c(=O)n(C)c(=O)n3C)cc1	6	/	0.22	-0.46	/	/	/	/
CN1CCN(c2ccc(NC(=O)c3cccc(OCc4ccccc4)c3)cc2)CC1	9	25	-0.55	-5.3*	0	-5.9*	304*	245
CCOC(=O)N1CCN(C(=O)c2ccc3c(=O)n(CCC4=CCCCC4)c(=O)[nH]c3c2)CC1	18	-59	-0.63	-6.8*	6	-0.96	191*	252
O=C(CCC1CCCCC1=O)c1ccccc1 (stereo unspecified)	15	21	-0.18	-0.49	-15	-0.35	/	/
CCOC(=O)Cn1c(=O)oc2cc(S(=O)(=O)Nc3cccc(C)c3)ccc21	2	/	-1.8	-0.056	7	-0.42	/	/
CC(C)C(NC(=O)C12CC3CC(CC(C3)C1)C2)C(=O)O (stereo unspecified)	-4	10	-1.3	-0.052	-5	-0.015	/	/
c1cncc(C(c2nnnn2C2CCCC2)N2CCCC2)c1 (stereo unspecified)	6	19	0.12	-2*	0	-0.035	662	207
COCCn1c(SCC(=O)N2CCCc3ccccc32)nc2ccccc2c1=O	0	/	-0.12	-1.9*	0	-0.88	589	254
CCOC(=O)c1cnc(SC)nc1Oc1cccc(NS(=O)(=O)c2ccc(C)cc2)c1	/	-36	/	/	/	/	/	/
COc1ccc(-n2c3c(cc(C(=O)Nc4ccc5c(c4)C(=O)NC5=O)c2=O)C(=O)CCC3)cc1	21	/	1.2	0.055	0	0.15	/	/
CCn1c(=NC(=O)c2ccc(S(=O)(=O)N3CCOCC3)cc2)sc2cccc(OC)c21	10	25	1.1	-1.8*	5	0.56	588	237
COc1ccc(-c2ccc(SCC(=O)NCc3ccco3)nn2)cc1	4	38	0.039	-13*	0	0.52	584	211
O=C(Nc1nc(-c2ccc(S(=O)(=O)N3CCCC3)cc2)cs1)C1COc2ccccc2O1 (stereo unspecified)	34	-29	-1.9	-8.7*	13	-1.7	559	206
CCOC(=O)COc1ccc(S(=O)(=O)N2CCc3ccccc3C2)cc1	9	12	0.36	0.047	-6	0.0098	/	/
